Among the data in ChEMBL document CHEMBL4393735, “Molecular modelling, synthesis, and biological evaluations of a 3,5-disubstituted isoxazole fatty acid analogue as a PPARα-selective agonist” (Bioorg Med Chem, 2019) are Activity and fold change (FC) values, retold here.

Data set [1] deals with T1, Oxysterols receptor LXR-alpha (Homo sapiens) (UniProt Q13133).
T1 sequence (whole entry): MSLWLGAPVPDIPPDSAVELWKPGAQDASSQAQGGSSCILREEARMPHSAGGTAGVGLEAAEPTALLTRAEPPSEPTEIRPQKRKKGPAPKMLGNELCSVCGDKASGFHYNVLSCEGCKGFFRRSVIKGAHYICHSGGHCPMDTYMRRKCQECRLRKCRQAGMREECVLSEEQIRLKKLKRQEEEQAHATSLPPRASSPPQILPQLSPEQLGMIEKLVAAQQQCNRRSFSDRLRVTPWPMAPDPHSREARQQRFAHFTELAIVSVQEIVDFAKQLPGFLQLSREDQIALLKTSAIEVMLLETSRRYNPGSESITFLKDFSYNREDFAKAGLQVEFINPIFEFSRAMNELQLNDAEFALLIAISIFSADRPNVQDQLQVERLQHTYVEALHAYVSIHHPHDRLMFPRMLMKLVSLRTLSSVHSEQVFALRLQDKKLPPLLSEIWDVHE
Kind of data set: Agonist activity at full length human GAL4-DBD fused LXRalpha LBD (164 to 447 residues) expressed in COS1 cells at 25 to 50 uM measured after 18 hrs by dual luciferase reporter gene assay. The class given is cell-based. An outline of the steps: (§1)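 COS-1 cells were transfected using Lipofectamine 2000 with GAL4-DBD–human NR-LBD plasmid, a 5×UAS-SV40 firefly luciferase reporter and pRL-CMV. After 6 h, cells were treated with 0, 25 or 50 μM in 0.1% DMSO (final) for 18 h. Firefly signal was normalized to Renilla, then to DMSO control and GAL4-only. Three biological replicates in quadruplicate, mean ± SEM, two-way ANOVA with Bonferroni.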
A general note: A reporter such as luciferase makes a cellular process visible.

Data set [2] deals with T2, Peroxisome proliferator-activated receptor alpha (Homo sapiens) (UniProt Q07869).
T2 sequence (whole entry): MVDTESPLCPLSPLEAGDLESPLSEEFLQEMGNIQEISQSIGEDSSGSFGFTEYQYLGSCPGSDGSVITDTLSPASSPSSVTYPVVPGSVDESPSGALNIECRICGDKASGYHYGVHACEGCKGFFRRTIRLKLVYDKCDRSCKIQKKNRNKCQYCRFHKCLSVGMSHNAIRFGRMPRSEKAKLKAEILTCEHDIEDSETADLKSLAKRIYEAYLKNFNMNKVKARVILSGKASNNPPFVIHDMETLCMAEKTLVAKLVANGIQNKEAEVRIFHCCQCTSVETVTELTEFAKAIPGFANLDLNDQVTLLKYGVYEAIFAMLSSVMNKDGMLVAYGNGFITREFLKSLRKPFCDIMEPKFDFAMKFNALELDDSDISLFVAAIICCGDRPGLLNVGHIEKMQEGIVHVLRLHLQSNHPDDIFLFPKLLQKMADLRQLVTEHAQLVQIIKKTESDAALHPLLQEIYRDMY
The data set can be described thus: Agonist activity at full length human FLAG-tagged GAL4-DBD fused PPARalpha LBD (168 to 468 residues) expressed in COS1 cells transfected with hRXRalpha and pGL3-CPT1AInt PPRE mutant assessed as CPT1A mRNA level at 50 uM measured after 18 hrs by dual luciferase reporter gene assay. Format: cell-based. In a few lines: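 COS-1 cells were transfected with full-length human PPARα (or PPARγ) plus RXRα expression plasmids, with a wild-type or PPRE-mutated CPT1A-intronic (or PLIN1) luciferase reporter and pRL-CMV. Cells were treated with 50 μM in 0.1% DMSO (final) for 18 h. Dual-luciferase read-out normalized to DMSO control. Three biological replicates in quadruplicate, mean ± SEM.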

The subject of data set [3] is COS-1. The data set can be described thus: Cytotoxicity against African green monkey COS1 cells assessed as reduction in cell viability at 10^-4 M by XTT based assay. The note with it: chlorocebus aethiops, cos-1, 100 µM. An outline of the steps:
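COS-1 cells were treated across the same concentration series as the GAL4 dose-response runs. Cytotoxicity was measured as LDH released into medium (absorbance 492/750 nm) and by XTT viability assay (absorbance 450/690 nm). Results expressed relative to control.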
A general note: Formazan colour is commonly taken as a measure of viable cells.

For data set [4], the system named is SGBS. Kind of data set: Upregulation of ANGPTL4 gene expression in human preadipocyte derived from Simpson-Golabi-Behmel syndrome (SGBS) patient at 25 uM measured for 12 days by qRT-PCR analysis. Format: functional, cell-based. In a few lines: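 SGBS cells were differentiated with serum-free induction medium containing 25 μM test agent, 2 μM rosiglitazone or 0.1% DMSO from day 0. IBMX and dexamethasone were removed on day 4 and medium was renewed on day 8. RNA was taken on days 0, 4, 8 and 12 for qPCR, normalized to TBP and to day 0. At least three biological replicates in duplicate, two-way ANOVA with Bonferroni.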

Data set [5] concerns the target T3, Peroxisome proliferator-activated receptor delta (Homo sapiens) (UniProt Q03181).
T3 sequence (whole entry): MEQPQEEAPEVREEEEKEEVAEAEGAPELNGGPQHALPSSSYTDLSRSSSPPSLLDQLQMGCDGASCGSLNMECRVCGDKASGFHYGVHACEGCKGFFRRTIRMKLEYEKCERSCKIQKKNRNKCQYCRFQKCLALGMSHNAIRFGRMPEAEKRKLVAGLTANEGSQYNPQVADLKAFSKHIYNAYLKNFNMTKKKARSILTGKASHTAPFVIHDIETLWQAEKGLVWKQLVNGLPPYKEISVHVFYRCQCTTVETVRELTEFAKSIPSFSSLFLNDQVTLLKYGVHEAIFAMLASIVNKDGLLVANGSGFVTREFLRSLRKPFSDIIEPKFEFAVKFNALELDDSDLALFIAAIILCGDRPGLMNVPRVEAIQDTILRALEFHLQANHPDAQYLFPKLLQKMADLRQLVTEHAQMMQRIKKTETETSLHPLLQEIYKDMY
Kind of data set: Agonist activity at full length human GAL4-DBD fused PPARdelta LBD expressed in COS1 cells at 25 to 50 uM measured after 18 hrs by dual luciferase reporter gene assay. Format: cell-based. In a few lines:
as §1

For data set [6], the target named is T2, Peroxisome proliferator-activated receptor alpha (Homo sapiens). Kind of data set: Agonist activity at PPARalpha in human Huh7 cells assessed as SCD1 mRNA expression at 50 uM measured after 18 hrs by qRT-PCR analysis. Format: cell-based. An outline of the steps: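 Treatment for 18 h at 50 μM (or 1 μM for the 1 μM agents), DMSO vehicle. Harvested for qPCR. mRNA normalized to TBP by the comparative threshold method, expressed relative to DMSO control. Two biological replicates run in duplicate, mean ± SEM. Primary hepatocytes came from male C57BL/6N mice aged 7–8 weeks, isolated by portal-vein perfusion and digestion, seeded on collagen I and used on day 2. HuH-7 cells were kept in DMEM with 10% FBS and ITS.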
In general terms: Quantitative PCR measures a nucleic acid by following its amplification.

The target is the same in data set [7]. Kind of data set: Agonist activity at full length human FLAG-tagged GAL4-DBD fused PPARalpha LBD (168 to 468 residues) expressed in COS1 cells at 25 to 50 uM measured after 18 hrs by dual luciferase reporter gene assay relative to pirinixic acid. Format: cell-based. An outline of the steps: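 COS-1 cells were transfected with GAL4-DBD–PPARα-LBD, a 5×UAS luciferase reporter and a Renilla control. After 6 h, cells were treated with 0, 25 or 50 μM test compound or pirinixic acid in 0.1% DMSO (final) for 18 h. Dual-luciferase read-out, firefly/Renilla ratio, normalized to DMSO control and GAL4.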

Calls of active or inactive are those of the source.

Turning to `CCCCCCCc1cc(CCCCCC(=O)O)no1`, the outcome in data set [1], in data set [2], in data set [5] and in data set [6] was inactive. The Activity result in data set [3] was “Toxic”. Also, in data set [4], the outcome was Active. In data set [7], the fold change (FC) stood at 2.5.
